Measured values pooled from the literature.
Each line is one published result; the experiments were not run side by side. In brackets after ≈: the same amount, converted by molar mass.
Organism: Enterococcus faecalis

SMILES	assay	system	conditions	quantity	value
COc1ccc(CNO)c(C)c1	microbial growth	ATCC19433	8 h	MIC50	< 80 µg/mL
CC1(C)S[C@@H]2[C@H](NC(=O)[C@H](N)c3ccccc3)C(=O)N2[C@H]1C(=O)O	microbial growth, well diffusion	ATCC51299	60000 µg/mL	inhibition zone	28 mm
CCCCCCCCCCCCCCCC(=O)NS(=O)(=O)OC1CCCCC1	microbial growth, broth dilution	ATCC33186	–	MIC	12.5 µg/mL (≈ 29.9 µM)
CCC(CCCCCCCCCCc1cc(O)cc(O)c1)C(C)C (centres unmarked)	microbial growth	ATCC29212	–	IC50	9.23 µM
CCCCCCCCCCCCCCCC(=O)NS(=O)(=O)Oc1ccc(Cl)c(Cl)c1	microbial growth, broth dilution	ATCC33186	–	MIC	0.8 µg/mL (≈ 1.66 µM)
CCCCCCCCCCCCCCCC(=O)CP(=O)(O)O	microbial growth	ATCC33186	–	MIC	12.5 µg/mL (≈ 37.4 µM)
CC(C)CCCCCCCCCCCCc1cc(O)cc(O)c1	microbial growth	ATCC29212	–	IC50	81.1 µM
CC(C)(O/N=C(\C(=O)N[C@@H]1C(=O)N2C(C(=O)[O-])=C(C[n+]3ccccc3)CS[C@H]12)c1csc(N)n1)C(=O)O	microbial killing	–	drug-resistant strain, clinical isolate	MBC	> 128 µg/mL
O=C(CCCCCCCCCCOc1ccccc1)NP(=O)(O)O	microbial growth	ATCC33186	–	MIC	100 µg/mL (≈ 280 µM)
CCCCCCCCCCCCCCCC(=O)NS(=O)(=O)OC1CCOCC1	microbial growth, broth dilution	ATCC33186	–	MIC	25 µg/mL (≈ 59.6 µM)
CCCCCCCCCCCC(=O)NP(=O)(O)O	microbial growth	ATCC33186	–	MIC	200 µg/mL (≈ 716 µM)
CN[C@H](CC(C)C)C(=O)N[C@H]1C(=O)N[C@@H](CC(N)=O)C(=O)N[C@H]2C(=O)N[C@H]3C(=O)N[C@H](C(=O)N[C@H](C(=O)O)c4cc(O)cc(O)c4-c4cc3ccc4O)[C@H](O)c3ccc(c(Cl)c3)Oc3cc2cc(c3O[C@@H]2O[C@H](CO)[C@@H](O)[C@H](O)[C@H]2O[C@H]2C[C@](C)(N)[C@H](O)[C@H](C)O2)Oc2ccc(cc2Cl)[C@H]1O	microbial killing	–	drug-resistant strain, clinical isolate	MBC	32 µg/mL (≈ 22.1 µM)
CCCCCCCCCCCCCCCc1cc(O)cc(O)c1	microbial growth	ATCC29212	–	IC50	> 200 µM
CCCCCCCCCCCCCCCC(=O)NS(=O)(=O)Oc1ccc(OC)cc1	microbial growth	ATCC33186	–	MIC	> 200 µg/mL
